Experimental data from ChEMBL document CHEMBL4689842, “EUbOPEN Chemogenomics Library wave 1” (2021).

System: U2OS
Test: Multiplex assay against U2OS
Assay type: toxicity, cell-based
Conditions: human
Summary of the method: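 At seeding, live cells were stained with Hoechst33342, BioTracker Green Microtubule Cytoskeleton Dye, MitoTracker Red and Annexin V Alexa Fluor 680. After compound addition they were imaged on a CQ1 microscope at 37°C and 5% CO2, and CellPathfinder machine-learning gating sorted them into Hoechst high-intensity objects or normal cells, with normal cells further split into healthy, pyknosed or fragmented nuclei and pyknosed cells into mitotic or apoptotic. Tubulin, mitochondrial-mass and membrane-permeability phenotypes are given as per cents of cells with healthy nuclei.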

[1] = 12 h, 1 µM, compound concentration 1 uM, replicate 1
[2] = 12 h, 1 µM, compound concentration 1 uM, replicate 2
[3] = 12 h, 10 µM, compound concentration 10 uM, replicate 1
[4] = 12 h, 10 µM, compound concentration 10 uM, replicate 2
[5] = 24 h, 1 µM, compound concentration 1 uM, replicate 1
[6] = 24 h, 1 µM, compound concentration 1 uM, replicate 2
[7] = 24 h, 10 µM, compound concentration 10 uM, replicate 1
[8] = 24 h, 10 µM, compound concentration 10 uM, replicate 2
[9] = 48 h, 1 µM, compound concentration 1 uM, replicate 1
[10] = 48 h, 1 µM, compound concentration 1 uM, replicate 2
[11] = 48 h, 10 µM, compound concentration 10 uM, replicate 1
[12] = 48 h, 10 µM, compound concentration 10 uM, replicate 2

With `CCOc1cc(C(=O)N2CCC(N3CCN(C)CC3)CC2)ccc1Nc1ncc2c(n1)N(C1CCCC1)c1ccccc1C(=O)N2C` the “Population Apoptotic (%)” value [1] was 73%, the “Population Fragmented Nuclei (%)” value [1] was 14% and the “Population Healthy Nuclei (%)” value [1] was 70%. For the same compound, the “Population Hoechst High Intensity Objects (%)” value [1] was 6%, the “Population Membrane Permeable-Phenotype (%)” value [1] was 8% and the “Population Mitochondria Different-Phenotype (%)” value [1] was 75%. The “Population Mitotic Cells (%)” value [1] was 26%, the “Population Normal (%)” value [1] was 93% and the “Population Pyknosed Nuclei (%)” value [1] was 15%. The “Population Tubulin-Different-Phenotype (%)” value [1] was 69%, the “Total Cell Count” value [1] was 153 and the “Population Apoptotic (%)” value [2] was 75%. For the same compound, the “Population Fragmented Nuclei (%)” value [2] was 6%, the “Population Healthy Nuclei (%)” value [2] was 80% and the “Population Hoechst High Intensity Objects (%)” value [2] was 10%. For the same compound, the “Population Membrane Permeable-Phenotype (%)” value [2] was 4%, the “Population Mitochondria Different-Phenotype (%)” value [2] was 76% and the “Population Mitotic Cells (%)” value [2] was 25%. For the same compound, the “Population Normal (%)” value [2] was 89%, the “Population Pyknosed Nuclei (%)” value [2] was 12% and the “Population Tubulin-Different-Phenotype (%)” value [2] was 48%. For the same compound, the “Total Cell Count” value [2] was 67, the “Population Apoptotic (%)” value [3] was 83% and the “Population Fragmented Nuclei (%)” value [3] was 19%. The “Population Healthy Nuclei (%)” value [3] was 48%, the “Population Hoechst High Intensity Objects (%)” value [3] was 7% and the “Population Membrane Permeable-Phenotype (%)” value [3] was 95%. For the same compound, the “Population Mitochondria Different-Phenotype (%)” value [3] was 97%, the “Population Mitotic Cells (%)” value [3] was 16% and the “Population Normal (%)” value [3] was 92%. The “Population Pyknosed Nuclei (%)” value [3] was 32%, the “Population Tubulin-Different-Phenotype (%)” value [3] was 100% and the “Total Cell Count” value [3] was 181. The “Population Apoptotic (%)” value [4] was 92%, the “Population Fragmented Nuclei (%)” value [4] was 21% and the “Population Healthy Nuclei (%)” value [4] was 50%. For the same compound, the “Population Hoechst High Intensity Objects (%)” value [4] was 6%, the “Population Membrane Permeable-Phenotype (%)” value [4] was 93% and the “Population Mitotic Cells (%)” value [4] was 7%. The “Population Normal (%)” value [4] was 93%, the “Population Pyknosed Nuclei (%)” value [4] was 27% and the “Total Cell Count” value [4] was 69. The “Population Apoptotic (%)” value [5] was 50%, the “Population Healthy Nuclei (%)” value [5] was 61% and the “Population Hoechst High Intensity Objects (%)” value [5] was 4%. The “Population Membrane Permeable-Phenotype (%)” value [5] was 2%, the “Population Mitochondria Different-Phenotype (%)” value [5] was 64% and the “Population Mitotic Cells (%)” value [5] was 50%. The “Population Normal (%)” value [5] was 95%, the “Population Pyknosed Nuclei (%)” value [5] was 22% and the “Population Tubulin-Different-Phenotype (%)” value [5] was 17%. For the same compound, the “Total Cell Count” value [5] was 142, the “Population Apoptotic (%)” value [6] was 22% and the “Population Fragmented Nuclei (%)” value [6] was 16%. The “Population Healthy Nuclei (%)” value [6] was 72%, the “Population Hoechst High Intensity Objects (%)” value [6] was 5% and the “Population Membrane Permeable-Phenotype (%)” value [6] was 5%. The “Population Mitochondria Different-Phenotype (%)” value [6] was 65%, the “Population Mitotic Cells (%)” value [6] was 77% and the “Population Normal (%)” value [6] was 94%. The “Population Pyknosed Nuclei (%)” value [6] was 11%, the “Population Tubulin-Different-Phenotype (%)” value [6] was 27% and the “Total Cell Count” value [6] was 71. For the same compound, the “Population Apoptotic (%)” value [7] was 92%, the “Population Fragmented Nuclei (%)” value [7] was 23% and the “Population Healthy Nuclei (%)” value [7] was 17%. The “Population Hoechst High Intensity Objects (%)” value [7] was 7%, the “Population Membrane Permeable-Phenotype (%)” value [7] was 93% and the “Population Mitochondria Different-Phenotype (%)” value [7] was 100%. For the same compound, the “Population Mitotic Cells (%)” value [7] was 7%, the “Population Normal (%)” value [7] was 92% and the “Total Cell Count” value [7] was 215. For the same compound, the “Population Apoptotic (%)” value [8] was 88%, the “Population Fragmented Nuclei (%)” value [8] was 10% and the “Population Healthy Nuclei (%)” value [8] was 30%. The “Population Hoechst High Intensity Objects (%)” value [8] was 11%, the “Population Membrane Permeable-Phenotype (%)” value [8] was 100% and the “Population Mitochondria Different-Phenotype (%)” value [8] was 96%. The “Population Mitotic Cells (%)” value [8] was 11%, the “Population Normal (%)” value [8] was 88% and the “Population Pyknosed Nuclei (%)” value [8] was 59%. For the same compound, the “Population Tubulin-Different-Phenotype (%)” value [8] was 100%, the “Total Cell Count” value [8] was 85 and the “Population Apoptotic (%)” value [9] was 53%. For the same compound, the “Population Fragmented Nuclei (%)” value [9] was 15%, the “Population Healthy Nuclei (%)” value [9] was 64% and the “Population Hoechst High Intensity Objects (%)” value [9] was 3%. The “Population Membrane Permeable-Phenotype (%)” value [9] was 1%, the “Population Mitochondria Different-Phenotype (%)” value [9] was 28% and the “Population Mitotic Cells (%)” value [9] was 46%. The “Population Normal (%)” value [9] was 96%, the “Population Pyknosed Nuclei (%)” value [9] was 19% and the “Population Tubulin-Different-Phenotype (%)” value [9] was 9%. For the same compound, the “Total Cell Count” value [9] was 151, the “Population Apoptotic (%)” value [10] was 42% and the “Population Fragmented Nuclei (%)” value [10] was 13%. The “Population Healthy Nuclei (%)” value [10] was 72%, the “Population Hoechst High Intensity Objects (%)” value [10] was 5% and the “Population Membrane Permeable-Phenotype (%)” value [10] was 12%. For the same compound, the “Population Mitochondria Different-Phenotype (%)” value [10] was 40%, the “Population Mitotic Cells (%)” value [10] was 57% and the “Population Normal (%)” value [10] was 94%. For the same compound, the “Population Pyknosed Nuclei (%)” value [10] was 14%, the “Population Tubulin-Different-Phenotype (%)” value [10] was 25% and the “Total Cell Count” value [10] was 81. For the same compound, the “Population Apoptotic (%)” value [11] was 93%, the “Population Fragmented Nuclei (%)” value [11] was 34% and the “Population Healthy Nuclei (%)” value [11] was 1%. For the same compound, the “Population Hoechst High Intensity Objects (%)” value [11] was 14%, the “Population Membrane Permeable-Phenotype (%)” value [11] was 100% and the “Population Mitochondria Different-Phenotype (%)” value [11] was 100%. The “Population Mitotic Cells (%)” value [11] was 6%, the “Population Normal (%)” value [11] was 85% and the “Population Pyknosed Nuclei (%)” value [11] was 63%. The “Population Tubulin-Different-Phenotype (%)” value [11] was 100%, the “Total Cell Count” value [11] was 281 and the “Population Apoptotic (%)” value [12] was 100%. The “Population Fragmented Nuclei (%)” value [12] was 16%, the “Population Healthy Nuclei (%)” value [12] was 20% and the “Population Hoechst High Intensity Objects (%)” value [12] was 18%. The “Population Membrane Permeable-Phenotype (%)” value [12] was 93%, the “Population Mitochondria Different-Phenotype (%)” value [12] was 86% and the “Population Mitotic Cells (%)” value [12] was 0%. For the same compound, the “Population Normal (%)” value [12] was 81%, the “Population Pyknosed Nuclei (%)” value [12] was 62% and the “Population Tubulin-Different-Phenotype (%)” value [12] was 93%. The “Total Cell Count” value [12] was 103.
